Results taken from ChEMBL document CHEMBL1141480 (Bioorg Med Chem Lett, 2008).
Converted amounts (≈) assume the structure as drawn.

Tests used:
[1] = system: Fibroblast; test: Accumulation of intracellular type I collagen in human dermal fibroblast upto 10 uM; format: functional
In short: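 Primary human dermal fibroblasts were grown in 3-D collagen gel, with inhibitors present for the final 3 days at concentrations up to 10 µM. Cells were freed from the gel with collagenase, fixed and permeabilized. Intracellular type I collagen was stained with an anti-type I collagen mAb plus a FITC-labelled secondary antibody and quantified by flow cytometry.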

[2] = Clearance in monkey; format: ADME, organism-based, Macaca mulatta; conditions: rhesus monkey, in vivo
[3] = Half life in monkey; format: ADME, organism-based, Macaca mulatta; conditions: rhesus monkey, in vivo
[4] = system: Osteoclast; test: Inhibition of bone resorption in rabbit osteoclast; conditions: Oryctolagus cuniculus
[5] = target: Cathepsin K (Homo sapiens, UniProt P43235); test: Inhibition of humanized rabbit cathepsin K
[6] = target: T1, Cathepsin K (Oryctolagus cuniculus, UniProt P43236); test: Inhibition of rabbit cathepsin K
T1 sequence (P43236 whole entry): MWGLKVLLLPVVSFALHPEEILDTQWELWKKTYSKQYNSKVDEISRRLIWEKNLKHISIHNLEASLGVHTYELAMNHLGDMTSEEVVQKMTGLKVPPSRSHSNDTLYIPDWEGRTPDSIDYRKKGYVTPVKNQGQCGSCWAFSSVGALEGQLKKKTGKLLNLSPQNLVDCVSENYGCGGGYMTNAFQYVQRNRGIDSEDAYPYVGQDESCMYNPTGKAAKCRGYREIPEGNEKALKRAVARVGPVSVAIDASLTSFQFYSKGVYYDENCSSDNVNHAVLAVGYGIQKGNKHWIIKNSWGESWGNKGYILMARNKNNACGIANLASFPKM

[7] = target: T2, Cathepsin B (Homo sapiens, UniProt P07858); test: Inhibition of cathepsin B
In short: (§1)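 Purified human cathepsin enzymes, with assay conditions per an earlier report. Read-out is IC50; standard deviations were typically within 35% of the IC50.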

[8] = target: T3, Cathepsin S (Homo sapiens, UniProt P25774); test: Inhibition of cathepsin S; in short: as §1
T3 sequence (P25774 whole entry): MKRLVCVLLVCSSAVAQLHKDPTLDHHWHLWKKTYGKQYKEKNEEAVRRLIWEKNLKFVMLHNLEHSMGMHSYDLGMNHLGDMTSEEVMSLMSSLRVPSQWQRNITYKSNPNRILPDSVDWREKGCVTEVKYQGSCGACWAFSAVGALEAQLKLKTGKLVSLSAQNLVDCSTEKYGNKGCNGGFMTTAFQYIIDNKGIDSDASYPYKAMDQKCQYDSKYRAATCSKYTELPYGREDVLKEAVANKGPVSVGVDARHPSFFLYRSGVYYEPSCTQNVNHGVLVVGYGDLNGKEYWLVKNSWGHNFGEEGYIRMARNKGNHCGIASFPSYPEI

[9] = target: T4, Procathepsin L (Homo sapiens, UniProt P07711); test: Inhibition of cathepsin L; in short: as §1
T4 sequence (P07711 whole entry): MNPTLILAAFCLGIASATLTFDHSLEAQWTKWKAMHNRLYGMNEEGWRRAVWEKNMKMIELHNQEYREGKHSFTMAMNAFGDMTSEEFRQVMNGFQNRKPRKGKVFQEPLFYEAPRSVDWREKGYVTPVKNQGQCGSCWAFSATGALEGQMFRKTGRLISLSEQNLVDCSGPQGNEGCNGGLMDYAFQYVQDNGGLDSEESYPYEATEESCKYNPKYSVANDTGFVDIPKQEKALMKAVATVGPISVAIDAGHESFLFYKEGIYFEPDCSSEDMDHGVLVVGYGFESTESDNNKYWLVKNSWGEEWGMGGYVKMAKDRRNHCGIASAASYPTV

[10] = system: Rhesus monkey; test: Volume of distribution at steady state in rhesus monkey at 5 mg/kg, po; format: ADME, organism-based, Macaca mulatta; set-up: dose 5 mg/kg, route oral; conditions: in vivo
[11] = Oral bioavailability in rat at 10 mg/kg; format: ADME, organism-based; conditions: in vivo
[12] = Half life in dog at 5 mg/kg, po; format: ADME, organism-based, Canis lupus familiaris; set-up: dose 5 mg/kg, route oral; conditions: in vivo
[13] = target: T3, Cathepsin S; test: Inhibition of cathepsin S in human ramos cells; format: cell-based
In short: (§2)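 Whole-cell enzyme occupancy assays run as previously described: human HepG2 cells for cathepsin B and L, and Ramos cells for cathepsin S. Read-out is IC50.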

[14] = Inhibition of antigen presenting mouse B cells; format: functional, cell-based
[15] = system: Splenocyte; test: Inhibition of MHC 2 invariant chain iip10 in mouse splenocytes; format: functional, cell-based
[16] = Metabolic stability in rhesus monkey hepatocyte at 20 uM after 2 hrs assessed as recovery of parent compound; format: ADME, cell-based, Macaca mulatta; conditions: hepatocytes, read-out: Stability
[17] = Metabolic stability in dog hepatocyte at 20 uM after 2 hrs assessed as recovery of parent compound; format: ADME, cell-based, Canis lupus familiaris; conditions: hepatocytes, read-out: Stability
[18] = Clearance in dog at 5 mg/kg, po; format: ADME, organism-based, Canis lupus familiaris; set-up: dose 5 mg/kg, route oral; conditions: in vivo
[19] = system: Rattus norvegicus; test: Volume of distribution at steady state in rat at 10 mg/kg, po; format: ADME, organism-based; set-up: dose 10 mg/kg, route oral; conditions: in vivo
[20] = target: T2, Cathepsin B; test: Inhibition of cathepsin B in human HepG2 cells; format: cell-based; in short: as §2
[21] = Oral bioavailability in rhesus monkey at 5 mg/kg; format: ADME, organism-based, Macaca mulatta; conditions: in vivo
[22] = target: T5, Pro-cathepsin H (Homo sapiens, UniProt P09668); test: Inhibition of cathepsin H; in short: as §1
T5 sequence (P09668 whole entry): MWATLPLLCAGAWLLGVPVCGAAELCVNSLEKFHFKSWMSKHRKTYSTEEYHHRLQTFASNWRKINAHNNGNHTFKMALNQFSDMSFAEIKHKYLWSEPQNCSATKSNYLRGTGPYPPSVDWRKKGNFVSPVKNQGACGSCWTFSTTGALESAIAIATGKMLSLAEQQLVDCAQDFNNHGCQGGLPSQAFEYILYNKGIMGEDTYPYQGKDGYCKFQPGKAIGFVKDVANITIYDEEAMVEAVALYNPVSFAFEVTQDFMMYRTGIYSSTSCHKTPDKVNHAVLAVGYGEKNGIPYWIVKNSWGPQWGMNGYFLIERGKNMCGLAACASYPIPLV

[23] = Clearance in rat at 10 mg/kg, po; format: ADME, organism-based; set-up: dose 10 mg/kg, route oral; conditions: in vivo
[24] = Metabolic stability in human hepatocyte at 20 uM after 2 hrs assessed as recovery of parent compound; format: ADME, cell-based; conditions: hepatocytes, read-out: Stability
[25] = Half life in rat at 10 mg/kg, po; format: ADME, organism-based; set-up: dose 10 mg/kg, route oral; conditions: in vivo
[26] = target: T6, Cathepsin L2 (Homo sapiens, UniProt O60911); test: Inhibition of cathepsin V; in short: as §1
T6 sequence (O60911 whole entry): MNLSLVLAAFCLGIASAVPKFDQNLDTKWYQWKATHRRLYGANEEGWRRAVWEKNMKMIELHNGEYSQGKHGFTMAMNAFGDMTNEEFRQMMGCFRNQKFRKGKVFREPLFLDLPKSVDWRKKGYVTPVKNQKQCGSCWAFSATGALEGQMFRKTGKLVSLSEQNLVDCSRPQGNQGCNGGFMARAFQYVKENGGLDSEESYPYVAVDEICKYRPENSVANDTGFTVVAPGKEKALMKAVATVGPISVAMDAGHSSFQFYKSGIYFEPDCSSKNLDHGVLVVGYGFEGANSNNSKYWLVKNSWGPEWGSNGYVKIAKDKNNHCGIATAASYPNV

[27] = Half life in rhesus monkey at 5 mg/kg, po; format: ADME, organism-based, Macaca mulatta; set-up: dose 5 mg/kg, route oral; conditions: in vivo
[28] = Clearance in rhesus monkey at 5 mg/kg, po; format: ADME, organism-based, Macaca mulatta; set-up: dose 5 mg/kg, route oral; conditions: in vivo
[29] = Oral bioavailability in dog at 5 mg/kg; format: ADME, organism-based, Canis lupus familiaris; conditions: in vivo
[30] = target: T4, Procathepsin L; test: Inhibition of cathepsin L in human HepG2 cells; format: cell-based
[31] = target: Dipeptidyl peptidase 1 (Homo sapiens, UniProt P53634); test: Inhibition of cathepsin C; in short: as §1
Dipeptidyl peptidase 1, sequence (P53634 25-134 limits assumed): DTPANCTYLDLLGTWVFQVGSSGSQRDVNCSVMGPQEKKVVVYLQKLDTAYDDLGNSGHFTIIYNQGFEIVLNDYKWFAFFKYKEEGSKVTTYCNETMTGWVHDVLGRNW
Dipeptidyl peptidase 1, sequence (P53634 231-394 limits assumed): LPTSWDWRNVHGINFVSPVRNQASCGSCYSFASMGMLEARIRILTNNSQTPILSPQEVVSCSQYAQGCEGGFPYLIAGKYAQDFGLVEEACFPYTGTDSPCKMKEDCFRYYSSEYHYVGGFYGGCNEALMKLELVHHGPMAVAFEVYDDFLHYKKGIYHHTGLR
Dipeptidyl peptidase 1, sequence (P53634 395-463 limits assumed): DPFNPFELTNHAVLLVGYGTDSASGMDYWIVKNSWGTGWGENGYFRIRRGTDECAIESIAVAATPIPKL

[32] = system: Canis familiaris; test: Volume of distribution at steady state in dog at 5 mg/kg, po; format: ADME, organism-based, Canis lupus familiaris; set-up: dose 5 mg/kg, route oral; conditions: in vivo
[33] = target: Cathepsin Z (Homo sapiens, UniProt Q9UBR2); test: Inhibition of cathepsin Z
Cathepsin Z, sequence (Q9UBR2 whole entry): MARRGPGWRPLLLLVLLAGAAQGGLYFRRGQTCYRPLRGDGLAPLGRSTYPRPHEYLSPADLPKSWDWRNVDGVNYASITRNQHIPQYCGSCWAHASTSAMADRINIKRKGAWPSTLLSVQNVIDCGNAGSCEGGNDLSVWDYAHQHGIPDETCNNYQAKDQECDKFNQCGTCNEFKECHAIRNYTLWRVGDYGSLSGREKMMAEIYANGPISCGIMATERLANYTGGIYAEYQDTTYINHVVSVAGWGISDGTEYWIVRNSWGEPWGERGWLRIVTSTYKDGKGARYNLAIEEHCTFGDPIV

[34] = target: T7, Cathepsin F (Homo sapiens, UniProt Q9UBX1); test: Inhibition of cathepsin F; in short: as §1
T7 sequence (Q9UBX1 whole entry): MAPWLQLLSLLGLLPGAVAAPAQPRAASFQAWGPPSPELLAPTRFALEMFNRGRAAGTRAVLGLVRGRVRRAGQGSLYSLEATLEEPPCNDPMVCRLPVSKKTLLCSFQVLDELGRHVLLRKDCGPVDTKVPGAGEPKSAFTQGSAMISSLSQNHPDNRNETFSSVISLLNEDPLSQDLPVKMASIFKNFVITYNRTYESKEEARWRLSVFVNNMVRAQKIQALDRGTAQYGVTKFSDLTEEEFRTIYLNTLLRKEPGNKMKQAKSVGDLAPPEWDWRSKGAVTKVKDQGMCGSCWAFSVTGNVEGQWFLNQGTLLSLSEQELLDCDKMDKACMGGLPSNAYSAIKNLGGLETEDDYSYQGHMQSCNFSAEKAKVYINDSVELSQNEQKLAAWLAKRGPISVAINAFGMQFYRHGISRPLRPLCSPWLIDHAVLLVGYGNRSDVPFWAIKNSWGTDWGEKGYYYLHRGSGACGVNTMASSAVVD

[35] = target: T8, Cathepsin K (Homo sapiens, UniProt P43235); test: Inhibition of human cathepsin K
T8 sequence (P43235 whole entry): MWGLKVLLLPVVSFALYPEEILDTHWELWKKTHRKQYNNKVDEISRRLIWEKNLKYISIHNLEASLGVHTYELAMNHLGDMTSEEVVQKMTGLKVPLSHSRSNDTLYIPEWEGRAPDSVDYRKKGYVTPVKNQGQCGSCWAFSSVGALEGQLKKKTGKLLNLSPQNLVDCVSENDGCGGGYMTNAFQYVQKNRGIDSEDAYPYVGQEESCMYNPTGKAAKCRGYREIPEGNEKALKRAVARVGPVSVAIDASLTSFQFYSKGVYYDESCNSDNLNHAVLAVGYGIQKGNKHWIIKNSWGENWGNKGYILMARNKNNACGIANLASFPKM

CCCN1CCN(c2ccc(C(=O)NC3(C(=O)NCC#N)CCCCC3)cc2)CC1 [BALICATIB]
Activity [1]: 3

CC(C)C[C@H](N[C@@H](c1ccc(-c2ccc(S(C)(=O)=O)cc2)cc1)C(F)(F)F)C(=O)NCC#N
clearance [2]: 7.5 mL/min/kg
half-life [3]: 120 min
IC50 [4]: 13 nM
IC50 [5]: 0.2 nM
IC50 [6]: 0.8 nM

CC(C)C[C@H](N[C@@H](c1ccc(-c2ccc(S(C)(=O)=O)cc2)cc1)C(F)(F)F)C(=O)N[C@H](C#N)Cc1ccccc1
IC50 [7]: 0.953 µM
IC50 [5]: 0.6 nM
IC50 [8]: 38 nM
IC50 [9]: 67 nM

CC(C)(F)C[C@H](N[C@@H](c1ccc(-c2ccc(S(C)(=O)=O)cc2)cc1)C(F)(F)F)C(=O)NC1(C#N)CC1 [ODANACATIB]
Vdss [10]: 1.6 L/kg
bioavailability [11]: 8%
half-life [12]: 2.38 days
IC50 [13]: 45 nM
IC50 [14]: 1500 nM
MIC [15]: 1000 nM (≈ 0.526 µg/mL)
remaining at 2 h, 20 µM [16]: 98%
remaining at 2 h, 20 µM [17]: > 99%
CL/F [18]: 0.13 mL/min/kg
Vdss [19]: 1.1 L/kg
IC50 [20]: 1050 nM
IC50 [4]: 23 nM
bioavailability [21]: 7%
IC50 [22]: > 10 µM
CL/F [23]: 2 mL/min/kg
IC50 [7]: 1.03 µM
remaining at 2 h, 20 µM [24]: > 99%
IC50 [5]: 0.2 nM
half-life [25]: 360 min
IC50 [26]: 762 nM
half-life [27]: 1080 min
CL/F [28]: 6.1 mL/min/kg
bioavailability [29]: 6%
IC50 [30]: 4.84 µM
IC50 [31]: > 10 µM
Vdss [32]: 0.6 L/kg
IC50 [33]: > 10 µM
IC50 [6]: 1 nM
IC50 [8]: 60 nM
IC50 [34]: 795 nM
IC50 [35]: 0.2 nM
IC50 [9]: 3000 nM

CC(C)C[C@H](NC(=O)c1cc2ccccc2o1)C(=O)N[C@H]1CC[C@@H](C)N(S(=O)(=O)c2ccccn2)CC1=O [RELACATIB]
IC50 [13]: 8 nM
IC50 [20]: 14 nM
IC50 [4]: 15 nM

CC(C)C[C@H](N[C@@H](c1ccc(-c2ccc(S(C)(=O)=O)cc2)cc1)C(F)(F)F)C(=O)NC(C)(C)C#N
IC50 [7]: > 10 µM
IC50 [5]: 4 nM
IC50 [8]: 2490 nM
IC50 [9]: > 10000 nM

CC(C)C[C@H](N[C@@H](c1ccc(-c2ccc(S(C)(=O)=O)cc2)cc1)C(F)(F)F)C(=O)N[C@@H](C#N)Cc1ccccc1
IC50 [7]: > 10 µM
IC50 [5]: 5.1 nM
IC50 [8]: 2830 nM
IC50 [9]: 2940 nM

CC(C)C[C@H](N[C@@H](c1ccc(-c2ccc(S(C)(=O)=O)cc2)cc1)C(F)(F)F)C(=O)NC(C#N)c1ccccc1 (mixture of isomers)
IC50 [7]: 3.45 µM
IC50 [5]: 0.6 nM
IC50 [8]: 217 nM
IC50 [9]: 667 nM

CC(C)C[C@H](N[C@@H](c1ccc(-c2ccc(S(C)(=O)=O)cc2)cc1)C(F)(F)F)C(=O)N[C@@H](C)C#N
IC50 [7]: > 10 µM
IC50 [5]: 1.2 nM
IC50 [8]: 2240 nM
IC50 [9]: 3390 nM
